Data from ChEMBL document CHEMBL1123382, “Potential tumor- or organ-imaging agents. 27. Polyiodinated 1,3-disubstituted and 1,2,3-trisubstituted triacylglycerols” (J Med Chem, 1986).
Where “and” joins values, the source holds several entries; their conditions need not be identical. Equal values may be shown once.

Tests used:
[1] = tested on: Rattus norvegicus; experiment: Biodistribution in Rat lung after 30 minutes of iv administration; format: ADME, organism-based; conditions: in vivo, 0.5 h
Procedure, shortened: (§1)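 125I-labeled compound solubilized in normal saline with Tween-20 and given iv to rats, about 5-30 μCi (9-83 μg) per animal. Three to five rats per time point. Rats killed by exsanguination under ether anesthesia at 5 min, 30 min or 24 h. Organs minced, blotted free of blood and counted for radioiodine. Lines with "per g" are % administered dose per gram ± SEM.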

[2] = tested on: Rattus norvegicus; experiment: Biodistribution in Rat liver after 5 minutes of iv administration; format: ADME, organism-based; conditions: in vivo; procedure, shortened: as §1
[3] = tested on: Rattus norvegicus; experiment: Biodistribution in Rat lung after 24 hours of iv administration; format: ADME, organism-based; conditions: in vivo; procedure, shortened: as §1
[4] = tested on: Rattus norvegicus; experiment: Biodistribution in Rat lung after 5 minutes of iv administration; format: ADME, organism-based; conditions: in vivo; procedure, shortened: as §1
[5] = tested on: Rattus norvegicus; experiment: Biodistribution in Rat blood after 24 hours of iv administration; format: ADME, organism-based; conditions: in vivo; procedure, shortened: as §1
[6] = tested on: Rattus norvegicus; experiment: Biodistribution in Rat blood after 30 minutes of iv administration; format: ADME, organism-based; conditions: in vivo, 0.5 h; procedure, shortened: as §1
[7] = tested on: Rattus norvegicus; experiment: Biodistribution in Rat blood after 5 minutes of iv administration; format: ADME, organism-based; conditions: in vivo; procedure, shortened: as §1
[8] = tested on: Rattus norvegicus; experiment: Biodistribution in Rat heart after 24 hours of iv administration; format: ADME, organism-based; conditions: in vivo; procedure, shortened: as §1
[9] = tested on: Rattus norvegicus; experiment: Biodistribution in Rat heart after 30 minutes of iv administration; format: ADME, organism-based; conditions: in vivo, 0.5 h; procedure, shortened: as §1
[10] = tested on: Rattus norvegicus; experiment: Biodistribution in Rat heart after 5 minutes of iv administration; format: ADME, organism-based; conditions: in vivo; procedure, shortened: as §1
[11] = tested on: Rattus norvegicus; experiment: (§2) Biodistribution in Rat liver after 30 minutes of iv administration; format: ADME, organism-based; conditions: in vivo, 0.5 h; procedure, shortened: as §1
[12] = tested on: Rattus norvegicus; experiment: as §2; format: ADME, organism-based; conditions: in vivo, 0.5 h; procedure, shortened: as §1; remark: listed apart in the source
[13] = tested on: Rattus norvegicus; experiment: Compound was evaluated for the lipid soluble radioactivity extracted from rat plasma at 24 hr after intravenous administration.; format: functional
Procedure, shortened: (§3)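 Liver and plasma taken 0.5 or 24 h after iv dosing of 125I-labeled compound in rats (n = 3-5). Extracted by a modified Folch procedure; value is % lipid (CHCl3/MeOH)-extractable radioactivity ± SEM. Extracts run on TLC in hexane/ethyl acetate 5:2 against unlabeled standard, then 1-cm strips counted to give % parent compound.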

[14] = tested on: Rattus norvegicus; experiment: Compound was evaluated for the lipid soluble radioactivity extracted from rat liver at 0.5 hr after intravenous administration.; format: functional; procedure, shortened: as §3
[15] = tested on: Rattus norvegicus; experiment: Compound was evaluated for the lipid soluble radioactivity extracted from rat liver at 24 hr after intravenous administration.; format: functional; procedure, shortened: as §3
[16] = tested on: Rattus norvegicus; experiment: Compound was evaluated for the lipid soluble radioactivity extracted from rat plasma at 0.5 hr after intravenous administration.; format: functional; procedure, shortened: as §3
[17] = tested on: Rattus norvegicus; experiment: Liver radioactivity after iv administration of compound (24 h) in rats; format: functional, organism-based
Procedure, shortened: (§4)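 Rats (3-5 per time point) dosed iv with about 5-30 μCi (9-83 μg) of 125I-labeled compound in saline containing Tween-20. Killed by exsanguination under ether at 5 min, 30 min or 24 h. Liver removed, minced, blotted and counted. Values are % administered dose per organ, based on each animal's actual liver weight, ± SEM.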

[18] = tested on: Rattus norvegicus; experiment: Liver radioactivity after iv administration of compound (30 min) in rats; format: functional, organism-based; procedure, shortened: as §4
[19] = tested on: Rattus norvegicus; experiment: Liver radioactivity after iv administration of compound (5 min) in rats; format: functional, organism-based; procedure, shortened: as §4
[20] = tested on: Rattus norvegicus; experiment: Compound (125I labeled) was evaluated for the total radioactivity in albumin 5 min after intravenous administration.; format: functional; parameters: concentration or dose not given beside the values
Procedure, shortened: (§5)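 Rat plasma taken 5 or 30 min after iv dosing of 125I-labeled compound (saline/Tween-20) and run on polyacrylamide gel electrophoresis. Gels sectioned and each section gamma-counted. Radioactivity in each band (stacking gel, lipoproteins, albumin, below-albumin) is given as % of total radioactivity applied to the gel.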

[21] = tested on: Rattus norvegicus; experiment: Evaluated for the total radioactivity in below albumin at 30 min after intravenous administration.; format: functional; procedure, shortened: as §5
[22] = tested on: Rattus norvegicus; experiment: Compound (125I labeled) was evaluated for the total radioactivity in high-density lipoprotein 5 min after intravenous administration.; format: functional; procedure, shortened: as §5
[23] = tested on: Rattus norvegicus; experiment: Compound (125I labeled) was evaluated for the total radioactivity in high-density lipoprotein, at 30 min after intravenous administration.; format: functional; procedure, shortened: as §5
[24] = tested on: Rattus norvegicus; experiment: Compound (125I labeled) was evaluated for the total radioactivity in low-density lipoprotein 5 min after intravenous administration.; format: functional; parameters: concentration or dose not given beside the values; procedure, shortened: as §5
[25] = tested on: Rattus norvegicus; experiment: Compound (125I labeled) was evaluated for the total radioactivity in low-density lipoprotein, at 30 min after intravenous administration.; format: functional; procedure, shortened: as §5
[26] = tested on: Rattus norvegicus; experiment: Compound (125I labeled) was evaluated for the total radioactivity in stacking gel 5 min after intravenous administration.; format: functional; procedure, shortened: as §5
[27] = tested on: Rattus norvegicus; experiment: Compound (125I labeled) was evaluated for the total radioactivity in stacking gel at 30 min after intravenous administration.; format: functional; procedure, shortened: as §5
[28] = tested on: Rattus norvegicus; experiment: Compound (125I labeled) was evaluated for the total radioactivity in albumin at 30 min after intravenous administration.; format: functional; parameters: concentration or dose not given beside the values; procedure, shortened: as §5
[29] = tested on: Rattus norvegicus; experiment: (§6) Biodistribution in Rat liver after 30 minutes of iv administration; per g of tissue; format: ADME, organism-based; conditions: in vivo, 0.5 h; procedure, shortened: as §1
[30] = tested on: Rattus norvegicus; experiment: Biodistribution in Rat lung after 24 hours of iv administration; per g of tissue; format: ADME, organism-based; conditions: in vivo; procedure, shortened: as §1
[31] = tested on: Rattus norvegicus; experiment: Biodistribution in Rat lung after 30 minutes of iv administration; per g of tissue; format: ADME, organism-based; conditions: in vivo, 0.5 h; procedure, shortened: as §1
[32] = tested on: Rattus norvegicus; experiment: Biodistribution in Rat lung after 5 minutes of iv administration; per g of tissue; format: ADME, organism-based; conditions: in vivo; procedure, shortened: as §1
[33] = tested on: Rattus norvegicus; experiment: Biodistribution in Rat blood after 24 hours of iv administration; per g of tissue; format: ADME, organism-based; conditions: in vivo; procedure, shortened: as §1
[34] = tested on: Rattus norvegicus; experiment: Biodistribution in Rat blood after 5 minutes of iv administration; per g of tissue; format: ADME, organism-based; conditions: in vivo; procedure, shortened: as §1
[35] = tested on: Rattus norvegicus; experiment: Biodistribution in Rat heart after 24 hours of iv administration; per g of tissue; format: ADME, organism-based; conditions: in vivo; procedure, shortened: as §1
[36] = tested on: Rattus norvegicus; experiment: Biodistribution in Rat heart after 30 minutes of iv administration; per g of tissue; format: ADME, organism-based; conditions: in vivo, 0.5 h; procedure, shortened: as §1
[37] = tested on: Rattus norvegicus; experiment: Biodistribution in Rat heart after 5 minutes of iv administration; per g of tissue; format: ADME, organism-based; conditions: in vivo; procedure, shortened: as §1
[38] = tested on: Rattus norvegicus; experiment: Biodistribution in Rat liver after 24 hours of iv administration; per g of tissue; format: ADME, organism-based; conditions: in vivo; procedure, shortened: as §1
[39] = tested on: Rattus norvegicus; experiment: as §6; format: ADME, organism-based; conditions: in vivo, 0.5 h; procedure, shortened: as §1; remark: listed apart in the source
[40] = tested on: Rattus norvegicus; experiment: Biodistribution in Rat liver after 5 minutes of iv administration; per g of tissue; format: ADME, organism-based; conditions: in vivo; procedure, shortened: as §1
[41] = tested on: Rattus norvegicus; experiment: Biodistribution in Rat blood after 30 minutes of iv administration; per g of tissue; format: ADME, organism-based; conditions: in vivo, 0.5 h; procedure, shortened: as §1
[42] = tested on: Rattus norvegicus; experiment: Biodistribution in Rat liver after 24 hours of iv administration; format: ADME, organism-based; conditions: in vivo; procedure, shortened: as §1

Compound | Extracted [13] | Parent compound [13] | Extracted [14] | Parent compound [14] | Extracted [15] | Parent compound [15] | Extracted [16] | Parent compound [16] | Radioactivity [17] | Radioactivity [18] | Radioactivity [19] | Total radioactivity [20] | Total radioactivity [21] | Total radioactivity [22] | Total radioactivity [23] | Total radioactivity [24] | Total radioactivity [25] | Total radioactivity [26] | Total radioactivity [27] | Total radioactivity [28] | other results
Nc1c(I)cc(I)c(CCC(=O)OCC(COC(=O)CCc2c(I)cc(I)c(N)c2I)OC(=O)CCc2c(I)cc(I)c(N)c2I)c1I | 83.3% | 68.2% | 94.8% | 97.3% | 91.1% | 96.5% | 89% | 94.5% | 86.2 | 75.5 | 60.5 | 10.5% | 3.2% and 4.1% | 38.4% | 34.5% | 29.6% | 27.6% | 18.3% | 20.2% | 13.8% | Biodistribution [1]: 6.63%; Biodistribution [2]: 0.44% and 8.02%; Biodistribution [3]: 2.64%; Biodistribution [4]: 6.69%; Biodistribution [5]: 0.05%; Biodistribution [6]: 1.71%; Biodistribution [7]: 2.15%; Biodistribution [8]: 0.19%; Biodistribution [9]: 0.82%; Biodistribution [10]: 1.93%; Biodistribution [11]: 10.4%; Biodistribution [12]: 10.38%
CCCCCCCCCCCCCCCC(=O)OC(COC(=O)CCc1c(I)cc(I)c(N)c1I)COC(=O)CCc1c(I)cc(I)c(N)c1I | 63.7% | 80% | 86.2% | 94.2% | 83.1% | 88% | 62.9% | 90.6% | 14.7 | 38.4 | 43.1 | 5% | 0.2% and 1.2% | 52.8% | 36.3% | 27.8% | 40.6% | 14.2% | 19% | 2.8% | Biodistribution [29]: 5.82%; Biodistribution [30]: 0.21%; Biodistribution [31]: 0.94%; Biodistribution [32]: 0.75%; Biodistribution [33]: 0.31%; Biodistribution [34]: 3.48%; Biodistribution [35]: 0.42%; Biodistribution [36]: 0.56%; Biodistribution [37]: 0.43%; Biodistribution [38]: 0.29% and 2.19%; Biodistribution [39]: 5.82%; Biodistribution [40]: 0.5% and 6.19%; Biodistribution [41]: 4.25%
Nc1c(I)cc(I)c(CCCCCCCCCCCCCCCCC(=O)OCC(COC(=O)CCCCCCCCCCCCCCCCc2c(I)cc(I)c(N)c2I)OC(=O)CCCCCCCCCCCCCCCCc2c(I)cc(I)c(N)c2I)c1I | 54.2% | 20.2% | 50.7% | 15.1% | 73.4% | 9.5% | 70.1% | 29.2% | 3 | 38.8 | 54.4 | 20.3% | 7.1% and 6.8% | 32.7% | 28.1% | 32.2% | 15.1% | 6.4% | 3.8% | 46.2% | Biodistribution [1]: 0.94%; Biodistribution [2]: 0.52% and 6.68%; Biodistribution [3]: 0.07%; Biodistribution [4]: 1.08%; Biodistribution [5]: 0.06%; Biodistribution [6]: 2.1%; Biodistribution [7]: 4.14%; Biodistribution [8]: 0.03%; Biodistribution [9]: 0.92%; Biodistribution [10]: 0.74%; Biodistribution [42]: 0.14% and 0.44%; Biodistribution [11]: 5.28%; Biodistribution [12]: 5.28%
